The source made the active and inactive calls. The rule behind the calls is not given here.
Experiments:
MCF7 [1] = experiment: Cytotoxicity against human MCF7 cells assessed as reduction in cell viability at 1 uM after 24 hrs by MTT assay relative to control; assay type: cell-based; settings: mcf7, 24 h
[2] = target: T1, Estrogen receptor (Homo sapiens) (UniProt P03372); experiment: Inhibition of recombinant human GFP-fused ERalpha LBD (301 to 553 residues) expressed in human […] cells assessed as downregulation of 17beta-estradiol-induced transcription at 5 uM preincubated for 4 hrs followed by E2 addition measured after 20 hrs in presence of tamoxifen by dual luciferase reporter gene assay; assay type: cell-based
T1 sequence (whole entry): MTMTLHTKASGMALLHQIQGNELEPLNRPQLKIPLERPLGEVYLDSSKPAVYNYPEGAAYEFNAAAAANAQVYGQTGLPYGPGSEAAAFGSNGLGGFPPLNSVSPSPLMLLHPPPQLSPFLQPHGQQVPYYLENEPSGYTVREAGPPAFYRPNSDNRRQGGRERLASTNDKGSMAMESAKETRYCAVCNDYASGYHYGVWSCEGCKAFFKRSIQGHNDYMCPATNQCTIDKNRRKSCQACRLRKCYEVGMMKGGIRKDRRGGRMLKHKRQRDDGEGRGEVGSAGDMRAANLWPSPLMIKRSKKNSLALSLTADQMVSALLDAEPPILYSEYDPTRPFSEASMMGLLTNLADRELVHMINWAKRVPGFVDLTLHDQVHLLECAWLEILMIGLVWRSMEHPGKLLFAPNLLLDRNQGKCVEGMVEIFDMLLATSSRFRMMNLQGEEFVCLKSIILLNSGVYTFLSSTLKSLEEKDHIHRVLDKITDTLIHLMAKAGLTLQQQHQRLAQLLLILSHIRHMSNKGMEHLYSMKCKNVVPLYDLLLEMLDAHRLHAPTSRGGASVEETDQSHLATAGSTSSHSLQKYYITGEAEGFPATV
In short: (§1)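 U2OS cells in phenol red-free DMEM with 10% charcoal-stripped FBS, transfected 4 h with pEGFP-C1-ERα, 3XERE firefly luciferase reporter and pRL-TK Renilla plasmids. Peptides for 4 h, then 10 nM E2 or DMSO for 20 h. Lysates read by dual-luciferase; firefly normalized to Renilla, then to DMSO-treated control. SEM from more than two independent experiments.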

MCF-10A = experiment: Cytotoxicity against human MCF10A cells assessed as reduction in cell viability up to 40 uM after 24 hrs by MTT assay; assay type: cell-based
In short: (§2)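 MTT read-out. 5000−10000 cells/well seeded overnight in their own medium: MCF7 and MCF10A in DMEM with phenol red, 10% FBS, 37 °C, 5% CO2; T47D in RPMI1640 with insulin and 10% FBS; MDA-MB-231 in L-15, 10% FBS, no CO2. Serial peptide dilutions or DMSO for 20 h at 37 °C, then MTT 4 h more; formazan in DMSO, A570.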

[3] = target: T1, Estrogen receptor (Homo sapiens); experiment: Inhibition of ERalpha in human MCF7 cells assessed as downregulation of 17beta-estradiol-mediated pS2 mRNA expression at 5 uM preincubated for 4 hrs followed by 17beta-estradiol addition measured after 16 hrs by quantitative RT-PCR analysis; assay type: cell-based
In short: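 MCF-7 cells hormone-depleted 72 h in phenol red-free DMEM with 5% charcoal-treated serum, given peptides or DMSO for 4 h, then 100 nM 17β-estradiol or DMSO for 16 h. pS2 mRNA measured by quantitative RT-PCR, normalized to β-actin. Three independent experiments, mean ± SEM.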

T47D = experiment: Cytotoxicity against human T47D cells assessed as reduction in cell viability up to 40 uM after 24 hrs by MTT assay; assay type: functional, cell-based; in short: as §2
MCF7 [4] = experiment: Cytotoxicity against human MCF7 cells assessed as reduction in cell viability after 24 hrs by MTT assay; assay type: functional, cell-based; in short: as §2
MCF7 [5] = experiment: Cytotoxicity against human MCF7 cells assessed as cell viability at 20 uM after 24 hrs by MTT assay; assay type: functional; settings: MCF7, 24 h, read-out: Activity
MDA-MB-231 = experiment: Cytotoxicity against human MDA-MB-231 cells assessed as reduction in cell viability up to 40 uM after 24 hrs by MTT assay; assay type: functional, cell-based; in short: as §2
MCF7 [6] = experiment: Cytotoxicity against human MCF7 cells assessed as reduction in cell viability at 5 uM after 24 hrs by MTT assay relative to control; assay type: cell-based; settings: mcf7, 24 h
[7] = target: T1, Estrogen receptor (Homo sapiens); experiment: Inhibition of recombinant human GFP-fused ERalpha LBD (301 to 553 residues) expressed in human […] cells assessed as downregulation of 17beta-estradiol-induced transcription at 5 uM preincubated for 4 hrs followed by E2 addition measured after 20 hrs by dual luciferase reporter gene assay; assay type: cell-based; in short: as §1
MCF7 [8] = experiment: Cytotoxicity against human MCF7 cells assessed as cell viability up to 100 uM after 24 hrs by MTT assay; assay type: functional, cell-based; in short: as §2

inhibition [2]	inhibition [3]	inhibition [7]	Compound	Activity (MCF7 [1]) [%]	Activity (MCF-10A)	Activity (T47D)	Activity (MCF7 [4])	IC50 (MCF7 [4]; MCF7, 24 h) [µM]	viability at 20 µM (MCF7 [5]) [%]	Activity (MDA-MB-231)	Activity (MCF7 [6]) [%]	Activity (MCF7 [8])
Active	Active	Active	CC[C@H](C)[C@@H]1NC(=O)C[C@H](NC(=O)[C@H](CCCNC(=N)N)NC(=O)CCNC(=O)[C@H](Cc2c[nH]c3ccccc23)NC(C)=O)C(=O)NCC(C(=O)N[C@@H](CCCNC(=N)N)C(=O)NC(CC(C)(C)C)C(=O)NC(CC(C)(C)C)C(=O)N[C@@H](CCC(N)=O)C(N)=O)NC(=O)C(CC(C)(C)C)NC1=O (some centres undefined)	< 20	Non-Toxic	Active	Dose-dependent effect	12	14	inactive	< 20	–
–	–	–	CC/C(=C(\c1ccccc1)c1ccc(OCCN(C)C)cc1)c1ccccc1 [TAMOXIFEN]	< 20	–	–	–	–	–	–	< 20	Active

Reference: ChEMBL document CHEMBL4017549, “Structural Basis of Inhibition of ERα-Coactivator Interaction by High-Affinity N-Terminus Isoaspartic Acid Tethered Helical Peptides” (J Med Chem, 2017)
